From ChEMBL document CHEMBL1649543 (Antimicrob Agents Chemother, 2009)
The source made the active and inactive calls. No cut-off for these calls is given here.

Assays:
[1] = biological target: T1, Multidrug resistance protein CDR1 (Candida albicans, UniProt P43071); assay: Inhibition of GFP-tagged Candida albicans CDR1 expressed in Saccharomyces cerevisiae assessed as inhibition of R6G efflux
Summary of the method: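 S. cerevisiae AD-CDR1 cells were grown 5 h, then de-energized 45 min in 5 mM deoxyglucose/5 mM dinitrophenol in glucose-free PBS. Compound (10–100 μM) was added 5 min before 10 μM R6G, and cells were loaded 40 min at 30°C. After washing, efflux was started with 2% glucose. Supernatant A527 was read at 40 min, with glucose-free controls. Means of three independent experiments.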

Saccharomyces cerevisiae [2] = assay: Toxicity against CDR1-expressing Saccharomyces cerevisiae AD after 48 hrs by MTT assay
[3] = biological target: Multidrug resistance protein CDR1 (Candida albicans) (UniProt P43071); conditions: 100 uM
[4] = biological target: Multidrug resistance protein CDR1 (Candida albicans) (UniProt P43071); conditions: 100 uM; remark: listed apart in the source
Candida albicans [5] = assay: Effect on CDR1 expression in Candida albicans at 100 uM by Western blot analysis; format: functional, organism-based
Saccharomyces cerevisiae [6] = assay: Toxicity against PDR5-expressing Saccharomyces cerevisiae AD after 48 hrs by MTT assay
[7] = biological target: T1, Multidrug resistance protein CDR1; assay: Displacement of [125I]IAAP from GFP-tagged Candida albicans CDR1 expressed in Saccharomyces cerevisiae
Summary of the method: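 Crude membranes (50 μg) from S. cerevisiae AD-CDR1 cells were preincubated with compound for 10 min at 37°C in 50 mM Tris-HCl pH 7.5. They were then given 3–6 nM [125I]IAAP for 5 min under subdued light and UV-crosslinked at 365 nm for 10 min at room temperature. Cdr1p was immunoprecipitated with anti-GFP, run on 7% Tris-acetate gel, and the band quantified by phosphorimager.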

Saccharomyces cerevisiae [8] = assay: Toxicity against Saccharomyces cerevisiae AD1-8u after 48 hrs by MTT assay
Saccharomyces cerevisiae [9] = assay: Toxicity against Candida albicans MDR1-expressing Saccharomyces cerevisiae AD1-8u after 48 hrs by MTT assay
Saccharomyces cerevisiae [10] = assay: Toxicity against CDR2-expressing Saccharomyces cerevisiae AD after 48 hrs by MTT assay
Candida albicans [11] = assay: Antifungal activity against Candida albicans by checkerboard method in presence of itraconazole; format: functional
Summary of the method: (§1)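 Checkerboard (CLSI method) on S. cerevisiae AD1-8u cells overexpressing GFP-tagged C. albicans Cdr1p (AD-CDR1). […] FIC = MIC in combination/MIC alone.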

Candida albicans [12] = assay: Antifungal activity against Candida albicans by checkerboard method in presence of miconazole; format: functional; summary of the method: as §1
Candida albicans [13] = assay: Antifungal activity against Candida albicans by checkerboard method in presence of ketoconazole; format: functional; summary of the method: as §1
Candida albicans [14] = assay: Antifungal activity against Candida albicans by checkerboard method in presence of R6G; format: functional; summary of the method: as §1
[15] = test system: COc1cc(/C=C/C(=O)CC(=O)/C=C/c2ccc(O)c(OC)c2)ccc1O; conditions: Candida albicans

O=C(/C=C/c1ccc(O)cc1)CC(=O)/C=C/c1ccc(O)cc1 [BISDEMETHOXYCURCUMIN] showed an IC50 [1] of 40 µM.

In the case of COc1cc(/C=C/C(=O)CC(=O)/C=C/c2ccc(O)c(OC)c2)ccc1O [CURCUMIN], the IC50 (Saccharomyces cerevisiae [2]) is reported as 493 µM, the inhibition [3] is reported as “Active” and the inhibition [4] is reported as “inactive”. For the same molecule, the Activity (Candida albicans [5]) was “inactive”, the IC50 (Saccharomyces cerevisiae [6]) was 498 µM and the IC50 [7] was 14.2 µM. It also gave an IC50 (Saccharomyces cerevisiae [8]) of 422 µM, an IC50 (Saccharomyces cerevisiae [9]) of 455 µM and an IC50 [1] of 40 µM. For the same molecule, the IC50 (Saccharomyces cerevisiae [10]) was 411 µM.

With COc1cc(/C=C/C(O)=C/C(=O)/C=C/c2ccc(O)cc2)ccc1O [DEMETHOXYCURCUMIN] the IC50 [1] was 45 µM.

Work on CCC(C)n1ncn(-c2ccc(N3CCN(c4ccc(OCC5COC(Cn6cncn6)(c6ccc(Cl)cc6Cl)O5)cc4)CC3)cc2)c1=O (configuration not stated) [ITRACONAZOLE] yielded an FIC (Candida albicans [11]) of 0.005.

In the case of CC(=O)N1CCN(c2ccc(OCC3COC(Cn4ccnc4)(c4ccc(Cl)cc4Cl)O3)cc2)CC1 (configuration not stated) [KETOCONAZOLE], the FIC (Candida albicans [12]) is reported as 0.005 and the FIC (Candida albicans [13]) is reported as 0.0054.

Molecule CC/N=c1\cc2oc3cc(NCC)c(C)cc3c(-c3ccccc3C(=O)OCC)c-2cc1C.Cl [RHODAMINE 6G HYDROCHLORIDE] has an FIC (Candida albicans [14]) of 0.0013.

With “Multidrug resistance protein CDR1 (Candida albicans) (from UniProt P43071)” the Km [15] was 5.87 µM.
